From paper PMC7083616 (Science Advances, 2020)

What was measured:
[1] = target: T1, ~55-kDa band (TrxR1) in A549 cell lysates (Homo sapiens, UniProt Q16881); experiment: DG-8 competition assay in A549 cell lysates; type: binding; settings: compound 0.5 to 50 μM 30 min, then DG-8 5 μM 30 min
T1 sequence (Q16881 1-499 isoform Q16881-5): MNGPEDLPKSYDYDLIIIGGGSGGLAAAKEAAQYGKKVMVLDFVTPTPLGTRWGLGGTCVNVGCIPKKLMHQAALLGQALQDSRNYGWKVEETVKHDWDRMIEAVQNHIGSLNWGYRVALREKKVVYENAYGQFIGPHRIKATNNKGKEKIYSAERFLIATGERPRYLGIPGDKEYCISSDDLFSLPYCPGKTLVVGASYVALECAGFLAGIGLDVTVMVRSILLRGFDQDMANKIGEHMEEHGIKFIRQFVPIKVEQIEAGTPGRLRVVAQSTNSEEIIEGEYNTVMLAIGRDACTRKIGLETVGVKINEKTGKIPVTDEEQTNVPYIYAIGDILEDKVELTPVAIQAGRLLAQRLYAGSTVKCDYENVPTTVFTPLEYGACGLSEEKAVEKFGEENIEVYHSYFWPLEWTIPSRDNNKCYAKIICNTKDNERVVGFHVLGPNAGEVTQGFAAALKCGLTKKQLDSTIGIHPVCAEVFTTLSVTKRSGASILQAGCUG
In short: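 A549 lysate (30 μg) was preincubated with test compound (0.5 to 50 μM) for 30 min, then with the dansyl-tagged probe (5 μM) for 30 min. Samples in LDS buffer with 100 mM DTT were heated at 95°C for 5 min and run on 10% bis-tris gels. The ~55-kDa band was imaged by UV dansyl fluorescence.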

TrxR1 [2] = target: T2, TrxR1 (Homo sapiens, UniProt Q16881); experiment: Cellular TrxR1 activity, Trx1-linked insulin end point assay; type: cell-based; settings: FaDu cells, 1 μM, 3 hours
T2 sequence (Q16881 1-499 isoform Q16881-5): T1 sequence (Q16881 1-499 isoform Q16881-5)
In short: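 FaDu cells were seeded at 400,000 per well and treated 24 h later for 3 h at 37°C. Cells were lysed in modified RIPA buffer and protein measured by BCA. Lysate was incubated with 0.16 mM insulin, 0.33 mM NADPH and 16 μM Trx1 in TE buffer (pH 7.5) at 37°C for 0–90 min. Each time point was stopped with 7.2 M guanidine-HCl/2.5 mM DTNB and read at A412. Activity came from the A412 rise against a pure-enzyme standard curve; n = 3.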

Nrf2 = experiment: pTRAF reporter, Nrf2 transcriptional activity; type: cell-based, human; settings: HEK293 cells, 1 μM, 24 hours
In short: (§1)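 HEK293 cells were seeded at 20,000 per well on collagen I-coated plates. The next day, they were transfected overnight with 50 ng of the pTRAF-Nrf2/HIF/NFκB vector using Turbofect. Cells were then exposed for 24 h to 1 μM test compound. Positive controls were auranofin (1 μM) for Nrf2 and TNF-α (20 ng/ml) for NFκB. After 30 min Hoechst (40 ng/ml), per-well reporter fluorescence was quantified by high-content imaging.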

TrxR1 [3] = target: T2, TrxR1; experiment: Recombinant TrxR1 insulin reduction assay; type: biochemical; settings: with NADPH, Trx1 used to reduce insulin
In short: (§2)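 Test compound was preincubated for 75 min with 10 nM TrxR1 or 10 nM TrxR2, plus BSA (0.1 mg/ml) and 250 μM NADPH. Then 25 μM Trx1 (TrxR1) or Trx2 (TrxR2) and 160 μM insulin were added. NADPH consumption was followed at A340 for 20 min.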

[4] = test system: STAT-driven luciferase expression; experiment: STAT-dependent luciferase in HEK293-shScramble and HEK293–shPrx1 + Prx2; type: cell-based, human; settings: IL6 50 ng/ml + sIL6R 100 ng/ml
NFκB = experiment: pTRAF reporter, NFκB transcriptional activity; type: cell-based, human; settings: HEK293 cells, 1 μM, 24 hours
In short: as §1

TrxR2 = TrxR2 (Homo sapiens, UniProt Q9NNW7); experiment: Recombinant TrxR2 insulin reduction assay; type: biochemical; settings: with NADPH, Trx2 used to reduce insulin
In short: as §2

TrxR2, sequence (Q9NNW7 37-524, species assumed): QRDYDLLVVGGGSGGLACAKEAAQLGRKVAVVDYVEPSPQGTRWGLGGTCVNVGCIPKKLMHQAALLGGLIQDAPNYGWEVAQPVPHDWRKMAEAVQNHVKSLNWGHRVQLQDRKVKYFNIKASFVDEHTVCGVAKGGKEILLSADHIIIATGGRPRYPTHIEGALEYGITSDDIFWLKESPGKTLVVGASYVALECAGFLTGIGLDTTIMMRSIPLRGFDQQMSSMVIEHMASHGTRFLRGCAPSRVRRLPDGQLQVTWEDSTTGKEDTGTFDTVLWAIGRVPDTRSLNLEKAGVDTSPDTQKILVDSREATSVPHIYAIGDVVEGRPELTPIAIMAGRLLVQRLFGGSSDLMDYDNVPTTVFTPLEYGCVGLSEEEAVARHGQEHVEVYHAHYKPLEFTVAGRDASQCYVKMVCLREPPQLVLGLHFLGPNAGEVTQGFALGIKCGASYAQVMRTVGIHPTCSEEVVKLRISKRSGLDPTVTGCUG

Row | Compound | competition with DG-8 for binding to the ~55-kDa band [1] | effect on cellular TrxR1 activity (TrxR1 [2]) | Nrf2 activation (Nrf2) | inhibition of recombinant TrxR1 activity (TrxR1 [3]) | luciferase inhibition in control versus Prx1 + Prx2 knockdown cells [4] | inhibition of cellular TrxR1 activity (TrxR1 [2]) | NFκB activation (NFκB) | inhibition of recombinant TrxR2 activity (TrxR2)
1 | CN(CC(=O)N(Cc1ccc(C2CCCCC2)cc1)c1ccc(C(=O)O)c(O)c1)S(=O)(=O)c1c(F)c(F)c(F)c(F)c1F [BP1-102] | not able to compete with the probe | did not appreciably alter the TrxR1 activity | did not activate Nrf2 | did not fully inhibit the enzymatic activity of TrxR1 | – | – | – | –
2 | O=[N+]([O-])c1ccc2c(c1)S(=O)(=O)C=C2 [Stattic] | could compete with DG-8 for binding | – | clearly triggered Nrf2 activation | potently inhibited the activity of TrxR1 | more potently inhibited luciferase expression in the control cells | approximately 40% | little effect on NFκB activation | –
3 | COc1ccc([N+](=O)[O-])c(S(=O)(=O)c2ccc(Cl)cc2)n1 [TRi-1] | potently outcompeted the probe | – | – | – | more potently inhibited luciferase expression in the control cells | – | – | –
4 | CC(=O)OC[C@H]1O[C@@H]([S-])[C@H](OC(C)=O)[C@@H](OC(C)=O)[C@@H]1OC(C)=O.CCP(CC)CC.[Au+] [auranofin] | potently outcompeted the probe | – | – | potently inhibited the activity of TrxR1 | – | – | – | the only compound that inhibited TrxR2
